The values that follow come from ChEMBL document CHEMBL2429723, “Design and synthesis of MMP inhibitors with appended fluorescent tags for imaging and visualization of matrix metalloproteinase enzymes” (Bioorg Med Chem Lett, 2013).

The target in data set [1] is 72 kDa type IV collagenase (Homo sapiens, UniProt P08253). As to the kind of experiment: Inhibition of human recombinant MMP2 using Mca-Lys-Pro-Leu-Gly-Leu-Dpa-Ala-Arg-NH2 as substrate by fluorescence plate reader analysis. The method in brief:
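rhMMP2 activated with 1 mM APMA in assay buffer (50 mM Tris, 10 mM CaCl2, 150 mM NaCl, 0.05% Brij-35, pH 7.5), 37 °C, 1 h, then diluted to 248 ng/mL. Enzyme and test samples combined at ambient temperature; substrate (25 µM) added to start. Kinetic fluorescence at 320 nm excitation/405 nm emission; blank-subtracted duplicates; IC50 from six-point curves.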

For data set [2], the target named is Matrix metalloproteinase-9 (Homo sapiens, UniProt P14780). As to the kind of experiment: Inhibition of human MMP9.
For data set [3], the target named is Matrix metalloproteinase-14 (Homo sapiens, UniProt P50281). As to the kind of experiment: Inhibition of human recombinant MMP14 using Mca-Lys-Pro-Leu-Gly-Leu-Dpa-Ala-Arg-NH2 as substrate by fluorescence plate reader analysis. The method in brief:
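Enzyme and test samples combined at ambient temperature; substrate (20 µM) added to start. Kinetic read at 320/405 nm, substrate blank subtracted, duplicates, IC50 from six-point dose-response curves.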

In a further data set the test system is MCF7. As to the kind of experiment: Cellular uptake in human MCF7 cells over-expressing MMP14 by confocal microscopy relative to control. Type of data set: ADME, cell-based. The method in brief:
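MMP-14-overexpressing and parental MCF7 cells incubated with the conjugate at 37 °C and imaged by confocal microscopy, parental cells serving as comparison.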

Sequence of Matrix metalloproteinase-9 (P14780 whole entry): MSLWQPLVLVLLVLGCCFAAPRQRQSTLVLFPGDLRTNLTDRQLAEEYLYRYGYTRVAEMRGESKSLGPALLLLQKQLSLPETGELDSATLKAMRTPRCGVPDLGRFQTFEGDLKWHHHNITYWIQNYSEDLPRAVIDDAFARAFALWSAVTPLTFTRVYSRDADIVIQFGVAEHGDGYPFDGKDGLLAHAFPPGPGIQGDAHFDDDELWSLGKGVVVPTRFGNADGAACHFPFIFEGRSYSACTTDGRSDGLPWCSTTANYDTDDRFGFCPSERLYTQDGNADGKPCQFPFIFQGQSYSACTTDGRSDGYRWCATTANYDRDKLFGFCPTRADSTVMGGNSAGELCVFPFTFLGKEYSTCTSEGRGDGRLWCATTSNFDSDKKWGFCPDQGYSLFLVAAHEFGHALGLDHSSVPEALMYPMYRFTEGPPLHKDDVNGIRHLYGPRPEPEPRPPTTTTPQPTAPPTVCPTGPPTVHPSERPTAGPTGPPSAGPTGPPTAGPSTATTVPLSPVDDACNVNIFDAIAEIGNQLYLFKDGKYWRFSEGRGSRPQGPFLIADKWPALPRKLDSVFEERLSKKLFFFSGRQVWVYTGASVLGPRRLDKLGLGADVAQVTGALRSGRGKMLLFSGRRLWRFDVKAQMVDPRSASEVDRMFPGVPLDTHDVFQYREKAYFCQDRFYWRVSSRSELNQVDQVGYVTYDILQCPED
Sequence of 72 kDa type IV collagenase (P08253 whole entry): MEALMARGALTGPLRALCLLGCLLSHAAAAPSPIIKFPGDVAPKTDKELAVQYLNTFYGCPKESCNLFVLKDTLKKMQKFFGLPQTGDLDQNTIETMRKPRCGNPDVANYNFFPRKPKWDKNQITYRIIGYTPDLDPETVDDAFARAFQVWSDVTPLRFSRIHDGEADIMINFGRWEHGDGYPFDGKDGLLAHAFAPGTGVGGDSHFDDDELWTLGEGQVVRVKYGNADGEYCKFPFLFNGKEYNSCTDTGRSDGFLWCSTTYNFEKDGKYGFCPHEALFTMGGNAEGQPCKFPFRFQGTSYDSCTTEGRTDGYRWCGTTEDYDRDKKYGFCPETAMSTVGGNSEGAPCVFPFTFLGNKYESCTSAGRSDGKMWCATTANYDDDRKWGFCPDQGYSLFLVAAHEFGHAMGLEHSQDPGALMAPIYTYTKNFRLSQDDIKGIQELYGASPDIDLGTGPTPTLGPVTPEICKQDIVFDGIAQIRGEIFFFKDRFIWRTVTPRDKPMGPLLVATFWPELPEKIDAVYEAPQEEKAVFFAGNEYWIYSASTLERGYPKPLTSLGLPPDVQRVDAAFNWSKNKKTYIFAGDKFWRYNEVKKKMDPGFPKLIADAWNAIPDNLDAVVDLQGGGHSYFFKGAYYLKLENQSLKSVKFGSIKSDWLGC

For the compound `O=C(NO)C1(S(=O)(=O)c2ccc(Oc3ccc(OC(F)(F)F)cc3)cc2)CCN(C2CC2)CC1`, the half-inhibitory concentration (IC50) in data set [1] was < 1 nM.
Turning to `CC(C)(C)NC(=O)c1nc(N)c(C(=O)NCCC(=O)N2CCC(C(=O)NO)(S(=O)(=O)c3ccc(Oc4ccc(OC(F)(F)F)cc4)cc3)CC2)nc1N`, the concentration for half-maximal inhibition (IC50) in data set [2] amounted to 4.1 nM; in data set [1], 5.1 nM.
Regarding `Nc1nc(C(=O)N2CCC(C(=O)NO)(S(=O)(=O)c3ccc(Oc4ccc(OC(F)(F)F)cc4)cc3)CC2)c(N)nc1C(=O)N1CCCC1`, the IC50 in data set [2] and in data set [1] was < 1 nM each time.
Consider `CN(C)c1ncc(N2CCC(C(=O)NO)(S(=O)(=O)c3ccc(Oc4ccc(OC(F)(F)F)cc4)cc3)CC2)nc1C#N`, for which the results for the IC50 in data set [2] and in data set [1] were < 1 nM and 1.6 nM, respectively.
For the compound `N[C@@H](CCCCNC(=O)c1ccc2c(c1)C(=O)OC21c2ccc(O)cc2Oc2cc(O)ccc21)C(=O)N1CCC(C(=O)NO)(S(=O)(=O)c2ccc(Oc3ccc(OC(F)(F)F)cc3)cc2)CC1`, the IC50 in data set [3] was 100 nM; in data set [2] it was < 1 nM; in data set [1] it was < 1 nM. In addition, the Drug uptake entry in the data set with MCF7 is on record as “Active”.
With `CC1(C)C(/C=C/C2=C(N3CCC(C(=O)NO)(S(=O)(=O)c4ccc(Oc5ccc(OC(F)(F)F)cc5)cc4)CC3)C(=C/C=C3/N(CCCCS(=O)(=O)O)c4ccccc4C3(C)C)/CCC2)=[N+](CCCCS(=O)(=O)[O-])c2ccccc21`, the half-maximal inhibitory concentration (IC50) in data set [2] is 1.6 nM; in data set [1] it was 2.8 nM.

What is called IC50 is the midpoint of a concentration-inhibition curve.
